In general, ED50 refers to the dose at which the effect has come halfway, by size or by number of responders. The low end stands for greater potency, the high end for weaker potency. What is called EC25 is the concentration at which the effect reaches the 25% level. The low end stands for an effect from little substance, the high end for a need for much substance.

Structures are written as SMILES. In brackets after ≈: the same amount, converted by molar mass.

The record followed here is ChEMBL document CHEMBL1123397, “Antiarrhythmic activity of 17 beta-aminoestratrienes. Comparison of 3-ols and 3-acetates with the corresponding 3-(3-amino-2-hydroxypropyl) ethers” (1986).

Assay [1] concerns Rattus norvegicus. Description: Effective dose that antagonized arrhythmias evoked by coronary artery ligation in the rat was measured at 5 mg/kg dose. In kind it is functional.
The subject of assay [2] is Rattus norvegicus. As to the kind of experiment: Effect on heart rate after isoprenaline induced tachycardia in the anesthetized rat at 5 mg/kg dose. In kind it is functional. The gist of the method: (§1)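 Same ligation protocol in anaesthetised male Wistar rats. Heart rate was taken from the lead II ECG at three points: just before i.v. drug or vehicle, 14 min after it (just before isoprenaline 10 μg/kg), and 1 min after isoprenaline. Pre vs post rates and isoprenaline responses vs controls were compared by Student's t test. Mean ± SEM of 7-12 observations.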

The subject of assay [3] is Rattus norvegicus. As to the kind of experiment: Effect on heart rate before isoprenaline induced tachycardia in the anesthetized rat at 5 mg/kg dose. The class given is functional. In short, it runs like this: (§2)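 Test drug or vehicle was given i.v., and isoprenaline (10 µg/kg) 14 min later. Heart rate was read from the lead II ECG just before drug, at 14 min (pre-isoprenaline) and 1 min after isoprenaline. Compared by Student's t test; 7–12 animals per group; mean ± SEM.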

Assay [4] concerns Rattus norvegicus. Description: Effect on heart rate on 1 min post isoprenaline induced tachycardia in the anesthetized rat at 5.0 mg/kg dose. In kind it is functional. In short, it runs like this:
as §2

In assay [5] the test system is Rattus norvegicus. As to the kind of experiment: Compound was tested for antagonism of Ventricular Fibrilloflutter (VF) evoked by coronary artery ligation in the rat measured at 10 mg/kg dose. In kind it is functional, Heart. The gist of the method: (§3)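 Male Wistar rats, anaesthetised and artificially ventilated, with left thoracotomy; silk suture under main left coronary artery. After stabilization, test drug or vehicle i.v.; 14 min later isoprenaline 10 μg/kg; 1 min after that the ligature was tightened and VF incidence recorded over 30 min. Carotid pressure and lead II ECG monitored continuously. 7-12 animals per group.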

Assay [6] concerns Rattus norvegicus. As to the kind of experiment: Antagonism of Ventricular Fibrilloflutter (VF) evoked by coronary artery ligation in the rat measured at 2 mg/kg dose. In kind it is functional, Heart. The gist of the method:
as §3

Assay [7] concerns Rattus norvegicus. As to the kind of experiment: Compound was tested for antagonism of Ventricular Fibrilloflutter (VF) evoked by coronary artery ligation in the rat measured at 5 mg/kg dose. The class given is functional, Heart. In short, it runs like this: as §3
The subject of assay [8] is Rattus norvegicus. As to the kind of experiment: Mean change in heart rate recorded 14 min after the administration of compound. The class given is functional. In short, it runs like this:
as §2

For assay [9], the species on record is Rattus norvegicus. Description: Maximum increase in heart rate evoked by isoprenaline. In kind it is functional. The gist of the method: as §2
For assay [10], the species on record is Cavia porcellus. As to the kind of experiment: Concentration required to reduce maximum following frequencu (MFF) of isolated guinea pig atria by 25%. The class given is functional. In short, it runs like this:
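Guinea pig left atria in an organ bath of Krebs solution at 35 °C, gassed with carbogen, electrically driven, isometric contractions recorded. Drugs added cumulatively; maximum following frequency determined 6 min after each concentration. Concentration reducing MFF by 25% (EC25) calculated from six preparations.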

For the next assay, the species on record is Mus musculus. As to the kind of experiment: ED 50 value against aconitine-induced arrhythmias in mice. The class given is functional. The gist of the method:
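Anaesthetised mice were given test compound intraperitoneally, then aconitine intravenously to induce arrhythmia. At least three doses were tested in separate groups (n = 6-10). ED50 is the dose raising the arrhythmogenic aconitine dose 50% above the control requirement.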

The subject of assay [11] is Rattus norvegicus. As to the kind of experiment: Compound that antagonized arrhythmias evoked by coronary artery ligation in the rat was measured at 0.2 mg/kg dose. The class given is functional. In short, it runs like this:
as §3

For assay [12], the system named is Rattus norvegicus. As to the kind of experiment: Compound was tested for antagonism of Ventricular Fibrilloflutter (VF) evoked by coronary artery ligation in the rat measured at 0.2 mg/kg dose. The class given is functional, Heart. The gist of the method: as §3
Assay [13] deals with Rattus norvegicus. As to the kind of experiment: Effect on heart rate before isoprenaline induced tachycardia in the anesthetized rat at 0.2 mg/kg dose. In kind it is functional. The gist of the method: as §1
The test system of assay [14] is Rattus norvegicus. Description: Effect on heart rate 1 min post isoprenaline induced tachycardia in the anesthetized rat at 0.2 mg/kg dose. In kind it is functional. The gist of the method: as §1
The species entered for assay [15] is Cavia porcellus. As to the kind of experiment: Compound was tested for antiarrhythmic activity expressed as action potential height (AP) in guinea pig atria at 2(ug/mL) concentration. In kind it is functional, Heart. The gist of the method: (§4)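 Guinea pig left atria pinned in a recording chamber, superfused with carbogen-gassed Krebs solution at 35 ± 0.5 °C and electrically stimulated. Transmembrane action potentials were recorded with conventional microelectrodes, giving RMP, AP height, APD50, APD90 and maximum rate of depolarization. Values are mean ± SEM from n cells across five preparations.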

The species named for assay [16] is Cavia porcellus. Description: Compound was tested for antiarrhythmic activity (time taken to reach 50% repolarization) in guinea pig atria at 2(ug/mL) concentration. In kind it is functional, Heart. The gist of the method:
as §4

The species named for assay [17] is Cavia porcellus. As to the kind of experiment: Compound was tested for antiarrhythmic activity (time taken to reach 50% repolarization) in guinea pig atria at 4(ug/mL) concentration. In kind it is functional, Heart. In short, it runs like this:
as §4

Assay [18] is filed under the species Cavia porcellus. As to the kind of experiment: Compound was tested for antiarrhythmic activity (time taken to reach 50% repolarization) in guinea pig atria at 8(ug/mL) concentration. The class given is functional, Heart. The gist of the method: as §4
Assay [19] is filed under the species Cavia porcellus. Description: Compound was tested for antiarrhythmic activity (time taken to reach 90% repolarization) in guinea pig atria at 2(ug/mL) concentration. The class given is functional, Heart. In short, it runs like this:
as §4

The species named for assay [20] is Cavia porcellus. As to the kind of experiment: Compound was tested for antiarrhythmic activity (time taken to reach 90% repolarization) in guinea pig atria at 4(ug/mL) concentration. The class given is functional, Heart. In short, it runs like this:
as §4

The species named for assay [21] is Cavia porcellus. Description: Compound was tested for antiarrhythmic activity (time taken to reach 90% repolarization) in guinea pig atria at 8(ug/mL) concentration. The class given is functional, Heart. In short, it runs like this: as §4
The species named for assay [22] is Cavia porcellus. Description: Compound was tested for antiarrhythmic activity expressed as action potential height (AP) in guinea pig atria at 4(ug/mL) concentration. In kind it is functional, Heart. The gist of the method: as §4
For assay [23], the species on record is Cavia porcellus. Description: Compound was tested for antiarrhythmic activity expressed as action potential height (AP) in guinea pig atria at 8(ug/mL) concentration. In kind it is functional, Heart. The gist of the method:
as §4

For assay [24], the species on record is Cavia porcellus. As to the kind of experiment: Compound was tested for antiarrhythmic activity (maximum rate of phase 0 depolarization- MRD) in guinea pig atria at 2(ug/mL) concentration. The class given is functional, Heart. In short, it runs like this: as §4
The species named for assay [25] is Cavia porcellus. Description: Compound was tested for antiarrhythmic activity (maximum rate of phase 0 depolarization- MRD) in guinea pig atria at 4(ug/mL) concentration. The class given is functional, Heart. In short, it runs like this:
as §4

Assay [26] is filed under the species Cavia porcellus. Description: Compound was tested for antiarrhythmic activity (maximum rate of phase 0 depolarization- MRD) in guinea pig atria at 8(ug/mL) concentration. In kind it is functional, Heart. The gist of the method: as §4
For assay [27], the species on record is Cavia porcellus. Description: Compound was tested for antiarrhythmic activity expressed as resting membrane potential (RMP) in guinea pig atria at 2 ug/mL concentration. The class given is functional. To be noted: Heart. In short, it runs like this: as §4
The species entered for assay [28] is Cavia porcellus. As to the kind of experiment: Compound was tested for antiarrhythmic activity expressed as resting membrane potential (RMP) in guinea pig atria at 4 ug/mL concentration. In kind it is functional. To be noted: Heart. In short, it runs like this:
as §4

The species named for assay [29] is Cavia porcellus. As to the kind of experiment: Compound was tested for antiarrhythmic activity expressed as resting membrane potential (RMP) in guinea pig atria at 8 ug/mL concentration. The class given is functional. To be noted: Heart. In short, it runs like this: as §4
In assay [30] the test system is Rattus norvegicus. Description: Effective dose of compound that antagonized arrhythmias evoked by coronary artery ligation in the rat was measured at 0.5 mg/kg dose. The class given is functional.
The test system of assay [31] is Rattus norvegicus. As to the kind of experiment: Effect on heart rate after isoprenaline induced tachycardia in the anesthetized rat at 0.5 mg/kg dose. In kind it is functional. The gist of the method: as §1
Assay [32] has as its system Rattus norvegicus. Description: Effect on heart rate before isoprenaline induced tachycardia in the anesthetized rat at 0.5 mg/kg dose. The class given is functional. The gist of the method: as §1
For assay [33], the system named is Rattus norvegicus. Description: Effect on heart rate on 1 min post isoprenaline induced tachycardia in the anesthetized rat at 0.5 mg/kg dose. The class given is functional. The gist of the method:
as §2

The test system of assay [34] is Rattus norvegicus. Description: Compound was tested for antagonism of Ventricular Fibrilloflutter (VF) evoked by coronary artery ligation in the rat measured at 0.5 mg/kg dose. The class given is functional, Heart. The gist of the method: as §3

Regarding `CC(=O)Nc1ccc(OCC(O)CNC(C)C)cc1` (stereo not drawn) [PRACTOLOL], the ED50 with Rattus norvegicus [1] was found to be 5.6 mg/kg. Further, the Heart rate in the assay with Rattus norvegicus [2] is recorded as 351 beats min-1; in the assay with Rattus norvegicus [3], 459 beats min-1; with Rattus norvegicus [4] it was 377 beats min-1. The values for the VF in the assay with Rattus norvegicus [5], in the assay with Rattus norvegicus [6] and in the assay on Rattus norvegicus [7] were 29%, 80% and 43%, respectively. Further, the Change with Rattus norvegicus [8] is recorded as -23.5%. This compound had an Increase in the assay listed under Rattus norvegicus [9] of 7.4%.

In the assay filed under Cavia porcellus [10], `CNC1[C@H](O)C[C@H]2[C@@H]3CCc4cc(OC(C)=O)ccc4[C@H]3CC[C@]12C` (stereo partly drawn) gave an EC25 of 5.06 µg/mL (≈ 14.7 µM). This compound showed a median effective dose (ED50) in the assay filed under Mus musculus of 9 mg/kg. This compound yielded an ED50 at 0.2 mg/kg in the assay on Rattus norvegicus [11] below 0.2 mg/kg. In the assay on Rattus norvegicus [12], this compound displayed a VF of 29%. Further, the Heart rate in the assay with Rattus norvegicus [13] turned out to be 403 beats min-1; in the assay with Rattus norvegicus [14], 392 beats min-1. Further, the Change with Rattus norvegicus [8] is given as -10.9%. Besides, the Increase in the assay filed under Rattus norvegicus [9] came out at 9.2%.

Take `CN(C)C1[C@H](O)C[C@H]2[C@@H]3CCc4cc(O)ccc4[C@H]3CC[C@]12C` (stereo partly drawn): the AP in the assay listed under Cavia porcellus [15] is recorded as 78.9 mV; in the assay listed under Cavia porcellus [22], 73.5 mV; in the assay filed under Cavia porcellus [23] it was 69.9 mV. The APD50 came to 29.6 ms in the assay listed under Cavia porcellus [16], 29 ms in the assay filed under Cavia porcellus [17] and 43.5 ms in the assay filed under Cavia porcellus [18]. The APD90 in the assay filed under Cavia porcellus [19] came to 70.9 ms; in the assay listed under Cavia porcellus [20], 74.2 ms; in the assay listed under Cavia porcellus [21], 98.9 ms. Besides, the MRD in the assay filed under Cavia porcellus [24] worked out at 86 V s-1; in the assay listed under Cavia porcellus [25], 60.1 V s-1; in the assay listed under Cavia porcellus [26], 30.5 V s-1. The results for the RMP in the assay filed under Cavia porcellus [27], in the assay filed under Cavia porcellus [28] and in the assay listed under Cavia porcellus [29] were 70.1 mV, 71.8 mV and 69.3 mV, respectively. The 25% effect level in the assay listed under Cavia porcellus [10] (EC25) was put at 1.86 µg/mL (≈ 5.9 µM). The ED50 in the assay listed under Mus musculus worked out at 11.5 mg/kg; with Rattus norvegicus [30] it was 0.15 mg/kg. Also, the VF worked out at 33% in the assay on Rattus norvegicus [12], 13% in the assay on Rattus norvegicus [34] and 0% in the assay on Rattus norvegicus [6]. Also, the Heart rate was 434 beats min-1 in the assay with Rattus norvegicus [31], 442 beats min-1 with Rattus norvegicus [32] and 490 beats min-1 with Rattus norvegicus [33]. Moreover, the Change in the assay on Rattus norvegicus [8] is -1.8%. The compound also had an Increase in the assay filed under Rattus norvegicus [9] of 12.9%.
